# Measurements gathered from unrelated publications.
# Lines come from different studies, so protocols differ. pIC50: −log10 of the molar value.
# Effect on: enzyme activity
# Action: inhibitor
# EGFR L858R: Epidermal growth factor receptor (EGFR, Homo sapiens, UniProt P00533, L858R)
# EGFR: Epidermal growth factor receptor (EGFR, Homo sapiens, UniProt P00533)
# EGFR L858R/T790M: Epidermal growth factor receptor (EGFR, Homo sapiens, UniProt P00533, L858R/T790M)
target,test,setting,pIC50,SMILES
EGFR L858R,,,6.94,CC(C)Cc1ccc(-c2nn(-c3ccc(S(C)(=O)=O)cc3)cc2/C=N/N=c2\[nH]c(-c3ccc([N+](=O)[O-])cc3)cs2)cc1
EGFR,mobility shift,,5.77,COc1cccc(CNc2ncnc3cc(Cl)ccc23)c1
EGFR,FRET,,6.64,COCCOc1cc2ncnc(Nc3ccc(OCCn4ccnc4[N+](=O)[O-])c(Cl)c3)c2cc1OCCOC
EGFR L858R,,,7.44,COc1ccc(-c2nn(-c3ccc(S(C)(=O)=O)cc3)cc2/C=N/N=c2\[nH]c(-c3ccc(Br)cc3)cs2)cc1
EGFR,mobility shift,,7.46,COc1cc2ncnc(NCc3cccs3)c2cc1OC
EGFR L858R/T790M,ELISA,,7.89,C=C(Cl)C(=O)Nc1cc(Nc2nc(N3CCc4sccc4C3)c3sccc3n2)c(OC)cc1N(C)CCN(C)C
EGFR,ELISA,,8.00,COc1ccc(-c2csc(Nc3ccc4c(O)ncnc4c3)n2)cc1
EGFR,ELISA,,< 6.00,C=C(Cl)C(=O)Nc1cc(Nc2nc(Nc3cnn(C)c3)c3sccc3n2)c(OC)cc1N1CCN(C)CC1
EGFR,,,10.00,COc1cc2ncnc(Nc3ccc(F)c(Cl)c3)c2cc1NC(=O)N/N=C/c1cccn1CCN(C)C
"Epidermal growth factor receptor (EGFR, Homo sapiens, UniProt P00533, G719D)",TR-FRET,,7.27,C=CC(=O)Nc1cc(Nc2nccc(-c3cn(C4CC4)c4ccccc34)n2)c(OC)cc1N(C)CCN(C)C
EGFR,radiometric,,8.60,OCc1ccc(Nc2ccc3c(Nc4cccc(C(F)(F)F)c4)ncnc3c2)cc1
EGFR,ELISA,,< 6.00,C=C(Cl)C(=O)Nc1cc(Nc2nc(N3CCOCC3)c3sccc3n2)c(OC)cc1N(C)CCN(C)C
EGFR L858R/T790M,,,7.94,CN1CCN(C/C=N/NC(=O)Nc2cc3c(Nc4ccc(F)c(Cl)c4)ncnc3cc2O[C@H]2CCOC2)CC1
EGFR,ELISA,,7.79,Oc1ccc(-c2csc(Nc3ccc4c(O)ncnc4c3)n2)cc1
EGFR L858R/T790M,ELISA,,6.46,C=CC(=O)Nc1cc(Nc2nc(N3CCc4sccc4C3)c3cccnc3n2)c(OC)cc1N1CCC(N(C)C)CC1
EGFR,radiometric,,4.54,O=C1c2c(O)cc(O)cc2OC(c2ccc(O)c(O)c2)C1O (stereo not shown)
EGFR L858R/T790M,,,7.88,CCN(CC)C/C=N/NC(=O)Nc1cc2c(Nc3ccc(F)c(Cl)c3)ncnc2cc1O[C@H]1CCOC1
EGFR L858R/T790M,ELISA,,< 6.00,CCC(=O)Nc1cc(Nc2nc(N3CCc4sccc4C3)c3cccnc3n2)c(OC)cc1N1CCSCC1
EGFR,ELISA,,8.53,O=[N+]([O-])c1ccc(-c2csc(Nc3ccc4c(O)ncnc4c3)n2)cc1
EGFR L858R/T790M,,with preincubation,7.89,C=CC(=O)Nc1cc(Nc2nccc(Nc3cc(Cl)c(F)cc3C(C)(C)O)n2)c(OC)cc1N1CC[C@@H](N(C)C)C1
EGFR,,,< 6.30,COc1ccc2c(Oc3ccc4c(C(=O)Nc5ccccc5N)cccc4c3)ccnc2c1
EGFR L858R/T790M,,,7.84,O=C(N/N=C/CN1CCOCC1)Nc1cc2c(Nc3ccc(F)c(Cl)c3)ncnc2cc1O[C@H]1CCOC1
EGFR,FRET,,6.72,COc1cc2c(Nc3ccc(OCCn4ccnc4[N+](=O)[O-])c(Cl)c3)ncnc2cc1OCCCN1CCOCC1
EGFR,,,8.92,COc1cc2ncnc(Nc3ccc(F)c(Cl)c3)c2cc1NC(=O)N/N=C/c1cccn1CCCN(C)C
EGFR L858R/T790M,ELISA,,8.23,C=C(Cl)C(=O)Nc1cc(Nc2nc(Nc3cnn(C)c3)c3sccc3n2)c(OC)cc1N(C)CCN(C)C
EGFR,,,9.22,O=C(N/N=C/c1cccn1CCN1CCOCC1)Nc1cc2c(Nc3ccc(F)c(Cl)c3)ncnc2cc1O[C@H]1CCOC1
EGFR,ELISA,,8.66,Oc1ncnc2cc(Nc3nc(-c4ccc(C(F)(F)F)cc4)cs3)ccc12
EGFR,,,9.30,CCN(CC)CCCn1cccc1/C=N/NC(=O)Nc1cc2c(Nc3ccc(F)c(Cl)c3)ncnc2cc1O[C@H]1CCOC1
EGFR L858R/T790M,,,7.10,COc1ccc(-c2nn(-c3ccc(S(C)(=O)=O)cc3)cc2C=N/N=c2\[nH]c(-c3ccc([N+](=O)[O-])cc3)cs2)cc1
EGFR L858R/T790M,,,7.81,CN(C)C/C=N/NC(=O)Nc1cc2c(Nc3ccc(F)c(Cl)c3)ncnc2cc1O[C@H]1CCOC1
EGFR,ELISA,,8.32,Oc1ncnc2cc(Nc3nc(-c4ccc(Cl)cc4)cs3)ccc12
